Data taken from ChEMBL document CHEMBL4152279, “Synthesis, cytotoxic evaluation and target identification of thieno[2,3-d]pyrimidine derivatives with a dithiocarbamate side chain at C2 position” (Eur J Med Chem, 2018).
Calls of active or inactive are those of the source. No cut-off for these calls is given here.

What was measured:
A549 [1] = assay: Binding affinity to tubulin beta in human A549 cells at 0.15 mM after 4 hrs by HPLC-MS based pull down assay relative to control; assay type: cell-based
Outline: (§1)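 A549 lysate in NETN buffer (pH 8.0, 0.5% NP-40) incubated with biotinylated probe (0.15 mM final) 4 h at 4 °C, with biotin or control probe as comparators. Streptavidin Dynabeads 1 h at 4 °C, six NETN washes, proteins eluted by boiling in SDS buffer. After trypsin digestion, identification by LC-MS/MS on Q Exactive HF.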

[2] = target: T1, Nucleolar RNA helicase 2 (Homo sapiens) (UniProt Q9NR30); assay: Binding affinity to nucleolar RNA helicase 2 in human A549 cells at 0.15 mM after 4 hrs by HPLC-MS based pull down assay relative to control; assay type: cell-based; outline: as §1
T1 sequence (whole entry): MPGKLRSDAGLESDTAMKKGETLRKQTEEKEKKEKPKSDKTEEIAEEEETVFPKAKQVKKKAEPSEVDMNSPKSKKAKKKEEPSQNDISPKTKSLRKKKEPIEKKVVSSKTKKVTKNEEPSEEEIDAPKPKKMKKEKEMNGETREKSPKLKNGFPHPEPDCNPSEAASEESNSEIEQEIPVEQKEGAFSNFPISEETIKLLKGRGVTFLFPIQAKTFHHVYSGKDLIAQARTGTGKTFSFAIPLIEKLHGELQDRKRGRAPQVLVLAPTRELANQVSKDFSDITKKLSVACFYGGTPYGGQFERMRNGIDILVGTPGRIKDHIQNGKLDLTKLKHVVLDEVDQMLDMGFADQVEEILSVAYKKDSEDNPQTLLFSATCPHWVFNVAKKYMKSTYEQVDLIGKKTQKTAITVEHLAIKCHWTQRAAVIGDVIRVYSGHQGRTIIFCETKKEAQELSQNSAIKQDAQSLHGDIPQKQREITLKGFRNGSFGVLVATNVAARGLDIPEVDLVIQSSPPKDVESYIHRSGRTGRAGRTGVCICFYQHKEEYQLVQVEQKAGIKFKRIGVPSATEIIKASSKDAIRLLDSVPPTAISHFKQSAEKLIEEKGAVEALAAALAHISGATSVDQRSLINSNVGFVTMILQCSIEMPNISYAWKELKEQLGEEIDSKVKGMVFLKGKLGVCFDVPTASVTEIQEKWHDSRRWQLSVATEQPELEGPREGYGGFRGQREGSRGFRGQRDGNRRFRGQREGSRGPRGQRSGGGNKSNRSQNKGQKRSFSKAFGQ

Sus scrofa = species on record: Sus scrofa; assay: Inhibition of taxol binding to porcine tubulin treated 2 hrs post colchicine treatment by pull down assay
Outline: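 Porcine neuronal tubulin was preincubated with excess taxol, colchicine, vinblastine or nocodazole for 2 h at 4 °C. Biotinylated probe was then added in NETN buffer, followed by streptavidin Dynabead pull-down for 1 h at 4 °C and six washes. Bound α-tubulin was detected by SDS–PAGE and immunoblot. Three independent experiments.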

[3] = target: T2, ATP-dependent RNA helicase DDX1 (Homo sapiens) (UniProt Q92499); assay: Binding affinity to DDX1 in human A549 cells at 0.15 mM after 4 hrs by HPLC-MS based pull down assay relative to control; assay type: cell-based; outline: as §1
T2 sequence (whole entry): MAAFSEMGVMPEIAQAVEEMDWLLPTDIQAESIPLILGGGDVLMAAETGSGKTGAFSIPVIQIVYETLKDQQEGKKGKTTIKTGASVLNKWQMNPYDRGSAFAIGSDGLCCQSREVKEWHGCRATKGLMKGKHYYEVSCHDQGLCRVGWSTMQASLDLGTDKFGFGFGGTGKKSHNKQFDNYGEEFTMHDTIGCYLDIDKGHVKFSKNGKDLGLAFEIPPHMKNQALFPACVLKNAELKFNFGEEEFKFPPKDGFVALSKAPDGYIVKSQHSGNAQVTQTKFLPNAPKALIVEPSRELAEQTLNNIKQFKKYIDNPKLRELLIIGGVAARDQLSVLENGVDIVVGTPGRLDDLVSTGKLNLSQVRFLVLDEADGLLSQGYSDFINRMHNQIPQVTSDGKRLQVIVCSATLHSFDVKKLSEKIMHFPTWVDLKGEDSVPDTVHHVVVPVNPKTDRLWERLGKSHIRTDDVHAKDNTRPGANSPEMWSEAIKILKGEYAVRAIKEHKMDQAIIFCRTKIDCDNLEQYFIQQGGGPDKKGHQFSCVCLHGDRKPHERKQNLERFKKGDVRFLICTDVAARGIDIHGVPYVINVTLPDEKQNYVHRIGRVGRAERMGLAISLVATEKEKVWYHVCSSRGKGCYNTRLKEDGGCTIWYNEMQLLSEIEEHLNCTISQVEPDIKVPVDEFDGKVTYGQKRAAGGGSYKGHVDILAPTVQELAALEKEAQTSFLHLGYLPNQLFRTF

[4] = target: Serine/arginine-rich splicing factor 9 (Homo sapiens) (UniProt Q13242); assay: Binding affinity to serine/arginine-rich-splicing factor 9 in human A549 cells at 0.15 mM after 4 hrs by HPLC-MS based pull down assay relative to control; assay type: cell-based; outline: as §1
A549 [5] = assay: Binding affinity to tubulin alpha in human A549 cells immunoblot based based pull down assay; assay type: cell-based
Outline: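 A549 lysate in NETN buffer incubated with biotin, biotinylated probe or control probe at 4 °C, then streptavidin Dynabeads 1 h at 4 °C. Beads washed six times, bound proteins run on SDS-PAGE and immunoblotted for α-tubulin.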

Serine/arginine-rich splicing factor 9 (Homo sapiens), sequence (Q13242 whole entry): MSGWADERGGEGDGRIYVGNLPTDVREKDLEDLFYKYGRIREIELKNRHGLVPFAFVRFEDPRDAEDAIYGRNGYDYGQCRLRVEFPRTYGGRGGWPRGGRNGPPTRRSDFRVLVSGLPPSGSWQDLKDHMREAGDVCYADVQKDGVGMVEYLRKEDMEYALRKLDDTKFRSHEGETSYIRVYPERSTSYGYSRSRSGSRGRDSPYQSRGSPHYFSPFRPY

Activity [2]: 35.1%
inhibition (Sus scrofa): inactive
Activity [3]: 38.8%
Activity [4]: 63.8%
Compound: Cc1cc2c(=O)[nH]c(CSC(=S)N(CCCNC(=O)CCCC[C@@H]3SC[C@@H]4NC(=O)N[C@@H]43)Cc3ccc(C#N)cc3)nc2s1
Activity (A549 [1]): 35.7%
Activity (A549 [5]): Active
